Measured values as given in ChEMBL document CHEMBL1800047, “Design and synthesis of cyclic sulfonamides and sulfamates as new calcium sensing receptor agonists” (Bioorg Med Chem Lett, 2010).
Numbering of substitutions follows the chain as printed.

How the values were obtained:
Type in all cases: functional, cell-based
[1] = biological target: T1, Extracellular calcium-sensing receptor (Rattus norvegicus) (UniProt P48442); experiment: Agonist activity at rat CaSR expressed in CHO cells assessed as increase of calcium-induced inositol phosphate accumulation at 10 uM after 24 hrs by HTRF assay relative to calcium
T1 sequence (whole entry): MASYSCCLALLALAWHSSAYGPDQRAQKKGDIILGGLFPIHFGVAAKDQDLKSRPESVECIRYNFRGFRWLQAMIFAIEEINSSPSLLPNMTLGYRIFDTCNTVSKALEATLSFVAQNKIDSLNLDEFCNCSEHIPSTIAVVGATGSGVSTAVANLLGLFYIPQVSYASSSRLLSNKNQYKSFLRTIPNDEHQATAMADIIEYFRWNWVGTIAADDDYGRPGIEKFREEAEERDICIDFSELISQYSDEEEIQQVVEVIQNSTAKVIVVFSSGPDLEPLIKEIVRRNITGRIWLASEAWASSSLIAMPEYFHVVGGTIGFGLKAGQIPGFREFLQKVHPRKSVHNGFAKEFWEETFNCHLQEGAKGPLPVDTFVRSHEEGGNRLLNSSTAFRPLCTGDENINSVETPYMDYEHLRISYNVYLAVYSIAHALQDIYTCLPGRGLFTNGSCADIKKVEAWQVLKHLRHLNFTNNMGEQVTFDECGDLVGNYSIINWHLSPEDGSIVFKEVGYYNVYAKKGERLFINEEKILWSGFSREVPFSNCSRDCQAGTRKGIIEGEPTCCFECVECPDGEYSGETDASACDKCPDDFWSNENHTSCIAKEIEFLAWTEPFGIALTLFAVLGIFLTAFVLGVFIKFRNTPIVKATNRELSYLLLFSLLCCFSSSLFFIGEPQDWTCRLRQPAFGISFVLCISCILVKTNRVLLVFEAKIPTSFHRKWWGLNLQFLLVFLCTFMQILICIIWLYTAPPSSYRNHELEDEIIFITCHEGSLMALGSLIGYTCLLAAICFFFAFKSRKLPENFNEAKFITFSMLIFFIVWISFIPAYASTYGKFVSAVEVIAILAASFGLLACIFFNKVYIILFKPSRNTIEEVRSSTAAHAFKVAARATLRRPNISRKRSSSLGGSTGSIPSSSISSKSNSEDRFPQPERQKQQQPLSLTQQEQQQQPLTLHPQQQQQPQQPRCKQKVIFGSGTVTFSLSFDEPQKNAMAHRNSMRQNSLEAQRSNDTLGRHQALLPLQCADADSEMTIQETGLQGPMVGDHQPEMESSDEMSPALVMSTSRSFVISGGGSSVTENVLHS
In short: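 CHO cells stably expressing rat brain CaSR are grown in Ham's F-12 (0.3 mM Ca²⁺, 0.6 mM Mg²⁺) and seeded at 4 × 10⁴ cells/well. IP-One HTRF runs 24 h later: 10 min preincubation at 37 °C, then 10 µM compound (from 10 mM DMSO stock) with 3 mM Ca²⁺, 30 min at 37 °C. Values are % of 10 mM Ca²⁺ stimulation, mean with S.E.M.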

[2] = system: T2, Extracellular calcium-sensing receptor (Homo sapiens), P41180 [E837A]; experiment: Agonist activity at human CaSR E837A mutant expressed in HEK293 cells assessed as increase of calcium-induced inositol phosphate accumulation at 10 uM after 48 hrs by HTRF assay relative to calcium
T2 sequence (whole entry): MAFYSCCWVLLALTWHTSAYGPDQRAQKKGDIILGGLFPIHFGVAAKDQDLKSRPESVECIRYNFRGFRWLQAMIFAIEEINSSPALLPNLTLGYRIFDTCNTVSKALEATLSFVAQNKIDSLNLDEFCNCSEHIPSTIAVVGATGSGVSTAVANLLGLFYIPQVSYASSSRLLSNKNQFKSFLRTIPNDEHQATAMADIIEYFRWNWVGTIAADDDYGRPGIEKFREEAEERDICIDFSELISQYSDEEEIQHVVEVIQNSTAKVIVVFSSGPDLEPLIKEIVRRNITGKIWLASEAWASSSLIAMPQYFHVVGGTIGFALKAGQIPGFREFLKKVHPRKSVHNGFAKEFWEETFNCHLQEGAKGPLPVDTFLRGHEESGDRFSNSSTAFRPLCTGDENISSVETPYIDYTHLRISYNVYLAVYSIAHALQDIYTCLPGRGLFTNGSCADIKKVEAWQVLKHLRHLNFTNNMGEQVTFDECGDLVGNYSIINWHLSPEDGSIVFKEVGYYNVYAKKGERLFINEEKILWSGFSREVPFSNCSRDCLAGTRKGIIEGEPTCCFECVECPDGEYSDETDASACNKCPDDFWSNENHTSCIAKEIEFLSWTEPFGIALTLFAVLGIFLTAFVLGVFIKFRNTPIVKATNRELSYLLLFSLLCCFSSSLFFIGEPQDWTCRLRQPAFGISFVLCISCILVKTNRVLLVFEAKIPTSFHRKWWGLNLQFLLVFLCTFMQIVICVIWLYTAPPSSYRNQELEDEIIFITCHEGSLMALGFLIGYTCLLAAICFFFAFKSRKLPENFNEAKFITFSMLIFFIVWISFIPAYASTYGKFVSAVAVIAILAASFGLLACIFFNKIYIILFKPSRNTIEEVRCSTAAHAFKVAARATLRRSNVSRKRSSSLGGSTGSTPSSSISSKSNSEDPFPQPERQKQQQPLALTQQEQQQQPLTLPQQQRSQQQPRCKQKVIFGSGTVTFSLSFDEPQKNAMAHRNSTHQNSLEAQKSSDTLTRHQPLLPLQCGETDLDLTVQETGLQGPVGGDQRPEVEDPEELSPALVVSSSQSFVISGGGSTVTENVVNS
In short: (§1)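 Wild-type or E837A mutant hCaSR (pcDNA3) transiently transfected into HEK293 cells (10⁷ cells, electroporation). Cells are plated on poly-D-lysine and assayed 48 h later. The assay uses a 10 min preincubation at 37 °C, then compound plus 3 mM Ca²⁺ for 30 min at 37 °C. IP-One HTRF read-out is 620/665 nm after 337 nm excitation. Values are % of 10 mM Ca²⁺ response, mean with S.E.M.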

[3] = biological target: T3, Extracellular calcium-sensing receptor (Homo sapiens) (UniProt P41180); experiment: Agonist activity at human CaSR expressed in HEK293 cells assessed as increase of calcium-induced inositol phosphate accumulation at 10 uM after 48 hrs by HTRF assay relative to calcium; in short: as §1
T3 sequence (whole entry): T2 sequence (whole entry) with A837E, Q1011E

Compound | Activity [1] | Activity [2] | Activity [3]
C[C@@H](NC[C@@H]1NS(=O)(=O)c2ccccc2-c2ccccc21)c1cccc2ccccc12 | 19% |  | 
C[C@@H](NC[C@H]1NS(=O)(=O)c2ccccc2-c2ccccc21)c1cccc2ccccc12 | 29% |  | 
C[C@@H](NCc1cc2ccccc2[nH]1)c1cccc2ccccc12 | 95% | 41% | 94%
C[C@@H](N[C@@H]1CNS(=O)(=O)c2ccccc21)c1cccc2ccccc12 | 13% |  | 
C[C@@H](N[C@H]1CNS(=O)(=O)c2ccccc21)c1cccc2ccccc12 | 30% |  | 
C[C@@H](NC1CNS(=O)(=O)Oc2ccccc2C1)c1cccc2ccccc12 (single isomer, unassigned; diastereomer 1) | 67% | 1% | 67%
C[C@@H](NCC1CCc2ccccc2S(=O)(=O)N1)c1cccc2ccccc12 (single isomer, unassigned; diastereomer 1) | 75% | 3% | 70%
C[C@@H](NCC1Cc2ccccc2OS(=O)(=O)N1)c1cccc2ccccc12 (single isomer, unassigned; diastereomer 1) | 85% | 51% | 75%
C[C@@H](NCC1Cc2ccccc2S(=O)(=O)N1)c1cccc2ccccc12 (single isomer, unassigned; diastereomer 1) | 71% | 22% | 73%
C[C@@H](NCC1NS(=O)(=O)c2ccccc21)c1cccc2ccccc12 (single isomer, unassigned; diastereomer 1) | 57% | 11% | 58%
C[C@@H](NC1CNS(=O)(=O)Oc2ccccc2C1)c1cccc2ccccc12 (single isomer, unassigned; diastereomer 2) | 17% | 1% | 2%
C[C@@H](NCC1CCc2ccccc2S(=O)(=O)N1)c1cccc2ccccc12 (single isomer, unassigned; diastereomer 2) | 37% | 1% | 40%
C[C@@H](NCC1Cc2ccccc2OS(=O)(=O)N1)c1cccc2ccccc12 (single isomer, unassigned; diastereomer 2) | 76% | 27% | 65%
C[C@@H](NCC1Cc2ccccc2S(=O)(=O)N1)c1cccc2ccccc12 (single isomer, unassigned; diastereomer 2) | 69% | 10% | 64%
C[C@@H](NCC1NS(=O)(=O)c2ccccc21)c1cccc2ccccc12 (single isomer, unassigned; diastereomer 2) | 39% | 11% | 51%
